Measurements: the EternaBench riboswitch data

Key:
MS2 coat protein [1] = experiment: apparent Kd, MS2 coat protein; higher = weaker binding; RNA-MaP array
How it was run: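 On an Illumina sequencing chip, sequenced DNA templates served for transcription of the designed RNAs, which were then bound at room temperature by fluorescently labeled MS2 coat protein at 1.5 nM to 3 μM, with or without input ligand. Apparent Kd is the median of the fits to each cluster's binding curve. Only designs measured on at least 10 clusters were kept.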

MS2 coat protein [2] = experiment: apparent Kd, MS2 coat protein; higher = weaker binding; RNA-MaP array; FMN 200 µM where present
How it was run: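 SNAP-549-labelled MS2 coat protein, doubled from 0.7 or 1.5 nM to 3 µM, was titrated over designs transcribed by stalled E. coli RNA polymerase on Illumina sequencing-chip clusters. Titrations were run without and then with constant ligand in 100 mM Tris-HCl pH 7.5, 80 mM KCl, 4 mM MgCl2, BSA, DTT, yeast tRNA and Tween-20. The apparent Kd is the median of filtered per-cluster fits to green signal normalised to red-channel RNA signal and control-cluster median Fmax.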

[3] = designed as: OFF switch for flavin mononucleotide, no ligand
[4] = ligand present: flavin mononucleotide, designed as: OFF switch for flavin mononucleotide
[5] = designed as: ON switch for flavin mononucleotide, no ligand
[6] = ligand present: flavin mononucleotide, designed as: ON switch for flavin mononucleotide

Sequence: AAAAUAGCAGGAUAUACAUGAGGAUCACCCAUGUCAAGACAGCACGGUGCAAGGUAGGGUAGAAGGGCUAAUUG
- apparent Kd (MS2 coat protein [1]; [3]): 22.8 nM
- apparent Kd (MS2 coat protein [1]; [4]): 30.1 nM

Sequence: AAACAGAGCAGAGGAUAUAUGAUAUGCCGAACAUGAGGAUCACCCAUGUCUUCGCGUAGCGCCCCAUAGAAGGCUGAUAGCAAC
- apparent Kd (MS2 coat protein [1]; [5]): 16.6 nM
- apparent Kd (MS2 coat protein [1]; [6]): 14 nM

Sequence: AAACAUGCGUGAGAGGAUAUGUCAUUAAUAACAUGAGGAUCACCCAUGUUCGAUGAUUGAAAUAAACAGAAGGCUCCGGUCUGUAA
- apparent Kd (MS2 coat protein [1]; [5]): 27 nM
- apparent Kd (MS2 coat protein [1]; [6]): 18.7 nM

Sequence: AAAGCAGUAGGAUAUACAGUCAUCCGACAGAUAGCGUAAAGACAUGAGGAUCACCCAUGUAGAAGGACUGUAAA
- apparent Kd (MS2 coat protein [1]; [3]): 6.35 nM
- apparent Kd (MS2 coat protein [1]; [4]): 6.28 nM

Sequence: AACAUGAGGAUCACCCAUGUACACUCAAUUCGGUAUCGCUGCAAGGAUAUUCGCGUUGGAUACAUGAAGAAGGUGCCCGUACCG
- apparent Kd (MS2 coat protein [1]; [5]): 92 nM
- apparent Kd (MS2 coat protein [1]; [6]): 12.5 nM

Sequence: AACUAAAACGAUAGUCGACAUGAGGAUCACCCAUGUACAAAACAGGAUAUAAGAUUACCGGUGUGUAAGAAGGGUUUGCUAUCA
- apparent Kd (MS2 coat protein [1]; [5]): 15.2 nM
- apparent Kd (MS2 coat protein [1]; [6]): 12.6 nM

Sequence: AAGCGUUCAGGAUAUACAUGAGGAUCACCCAUGUAAUGGAUGCUGCAUUACCGGGCGAGUAGAAGGGAAACGUC
- apparent Kd (MS2 coat protein [1]; [3]): 6.09 nM
- apparent Kd (MS2 coat protein [1]; [4]): 6.24 nM

Sequence: AAGCUUCAACUUCAUUCACAUGAGGAUCACCCAUGUGAUCCGAGAAGGUUUCACUAGAAUUCUGAAAAGGAUAUCGAUCACAAU
- apparent Kd (MS2 coat protein [1]; [3]): 16.2 nM
- apparent Kd (MS2 coat protein [1]; [4]): 19.7 nM

Sequence: AAUAGAGCACUAGGAUAUGUUUCGUGUGCAGGUGGACAUGAGGAUCACCCAUGUAUAUGUUCAAGACAGAAGGAGACAGAUGAA
- apparent Kd (MS2 coat protein [1]; [3]): 59.2 nM
- apparent Kd (MS2 coat protein [1]; [4]): 38.4 nM

Sequence: AAUAUAAACGUCAGGAUAUUCACGAUAAACAAAUAGAAGAAGGGACAUGAGGAUCACCCAUGUAAACAUGAGUA
- apparent Kd (MS2 coat protein [1]; [3]): 11.6 nM
- apparent Kd (MS2 coat protein [1]; [4]): 18.3 nM

Sequence: AAUGAAAAGCAGAAGGCCUUAGCAAGUCGUAGAGGAGGAUAUGCGUACGCGGGUUGGCCAACAUGAGGAUCACCCAUGUCACCA
- apparent Kd (MS2 coat protein [1]; [3]): 22.4 nM
- apparent Kd (MS2 coat protein [1]; [4]): 26.3 nM

Sequence: AAUGGAGUCGAGAAGGCAGCGACCCACUAAACCUGAGGAUAUCGUCUCCGAAAAUGGGUGGGUGUACAUGAGGAUCACCCAUGU
- apparent Kd (MS2 coat protein [1]; [3]): 95.2 nM
- apparent Kd (MS2 coat protein [1]; [4]): 122 nM

Sequence: ACAACAAAACAGAAGGCCUUAAAUUACAUGAGGAUCACCCAUGUUACACUAUACAAACAGAACAAGGAGGAUAUGUAAGACUGA
- apparent Kd (MS2 coat protein [1]; [5]): 19.9 nM
- apparent Kd (MS2 coat protein [1]; [6]): 8.65 nM

Sequence: ACAAGCCGAGGAUAUACAAGAAAGGCAAGACUGAUAAGAUAACAUGAGGAUCACCCAUGUAGAAGGCGGAAUAC
- apparent Kd (MS2 coat protein [1]; [3]): 10.4 nM
- apparent Kd (MS2 coat protein [1]; [4]): 14.1 nM

Sequence: ACAUGAGGAUCACCCAUGUUUUAUUCGAACUGGAAAUGACGUCAGGAUAUCACAAAUAGCAGCAAUGAGAAGGGACUAUAUAUG
- apparent Kd (MS2 coat protein [1]; [5]): 11.6 nM
- apparent Kd (MS2 coat protein [1]; [6]): 8.79 nM

Sequence: ACCAUCACAUGAGGAUCACCCAUGUAAAUAACUACAUAGACGGAGGAUAUCACAAUAACAGCGAAAGAGAAGGCCGGUGUAAAA
- apparent Kd (MS2 coat protein [1]; [5]): 11.5 nM
- apparent Kd (MS2 coat protein [1]; [6]): 8.1 nM

Sequence: UUGUUAGGGAGAGGAUAUUGACAUGAGGAUCACCCAUGUAUUUGGGAGUGUUUACUGAAUUCUCACGAGAAGGCUUACGAAUUU
- apparent Kd (MS2 coat protein [2]; [3]): 550 nM
- apparent Kd (MS2 coat protein [2]; [4]): 471 nM

Sequence: UUGUUGUAUGUAGGAUAUGCAUAUUGUUAUUAUGCAGAAGGACAUGAGGAUCACCCAUGUAUAUUAUUAUUAUAUAUUAUAUAU
- apparent Kd (MS2 coat protein [2]; [3]): 27.7 nM
- apparent Kd (MS2 coat protein [2]; [4]): 43.9 nM

Sequence: UUUAACGUAGCAGGAUAUUGACGACUUGGGACAUGAGGAUCACCCAUGUUGCAAGAAGGGCUUAGUCAAGACACGAGCGGUGUU
- apparent Kd (MS2 coat protein [2]; [3]): 6.54 nM
- apparent Kd (MS2 coat protein [2]; [4]): 8.15 nM

Sequence: UUUACAUUACGAGGAUAUCAAUUAUUUCAUGUAUGAGAAGGCGUUAUUUUUACUACCUUACAUGAGGAUCACCCAUGUUUCAUU
- apparent Kd (MS2 coat protein [2]; [5]): 62.8 nM
- apparent Kd (MS2 coat protein [2]; [6]): 27.8 nM

Sequence: UUUAUAAAGAUAGGAUAUAGUAUAAUAAUUUAAUUAGAAGGAUCACACAUGAGGAUCACCCAUGUAUGAGGAUCACCCAUGUAU
- apparent Kd (MS2 coat protein [2]; [3]): 20.4 nM
- apparent Kd (MS2 coat protein [2]; [4]): 21.1 nM

Sequence: UUUAUAAAGGUAGGAUAUUGUAUUAUAAUUAAAUAAGAAGGAUCACACAUGAGGAUCACCCAUGUAUGAGGAUCACCCAUGUAU
- apparent Kd (MS2 coat protein [2]; [3]): 15.7 nM
- apparent Kd (MS2 coat protein [2]; [4]): 14.4 nM

Sequence: UUUAUAAGAAAAUAAACGAAGUGGCCAGAAGGUGAAUGCCACAUGAGGAUCACCCAUGUUUCGAUCAAGGAUAUGGUUUCUCAC
- apparent Kd (MS2 coat protein [2]; [5]): 400 nM
- apparent Kd (MS2 coat protein [2]; [6]): 107 nM

Sequence: UUUAUGAAGCUUCGUCAAUACAGUUAGGAUAUGAGAGACAUGAGGAUCACCCAUGUGCAUGUUGAUUAGAAGGAACAACUAUCU
- apparent Kd (MS2 coat protein [2]; [3]): 17.6 nM
- apparent Kd (MS2 coat protein [2]; [4]): 15.1 nM

Sequence: UUUCGGCUCGAGAAGGUCUAUCGACAUGAGGAUCACCCAUGUUGCCAUGGAAGGAUAUCGAAGGCAGCACGGGAAAUAGUCCGG
- apparent Kd (MS2 coat protein [2]; [5]): 185 nM
- apparent Kd (MS2 coat protein [2]; [6]): 53.3 nM

Sequence: UUUGCAACAUGAGGAUCACCCAUGUAGGAUAUCGCUAUUGUAAUCAUGAAACAUGAUUACAAUAGCGAGAAGGACAUAUGCGGG
- apparent Kd (MS2 coat protein [2]; [3]): 44.4 nM
- apparent Kd (MS2 coat protein [2]; [4]): 35 nM

Sequence: UUUGCAUUCCGAGGAUAUUCAUAUAAUAAAUAAACAUGAGGAUCACCCAUGUGGCGAAAGCCUAGGGAGAAGGCGGUUUGCUUU
- apparent Kd (MS2 coat protein [2]; [5]): 139 nM
- apparent Kd (MS2 coat protein [2]; [6]): 25.7 nM
